We go through 10 molecules from ChEMBL document CHEMBL4014298, “Discovery of a series of 8-(1-phenylpyrrolidin-2-yl)-6-carboxamide-2-morpholino-4H-chromen-4-one as PI3Kβ/δ inhibitors for the treatment of PTEN-deficient tumours” (Bioorg Med Chem Lett, 2017).

pIC50: −log10 of the molar value. Where only a bound is given, the exact number is not on record here.

Usually logD stands for lipophilicity at a set pH, counting ionised and neutral species. For orientation: pIC50 means the negative decadic logarithm of the IC50, by convention in mol/L. By AUC is commonly meant the area under the concentration-time curve, a measure of exposure. Lower therefore signals less exposure. A word on the Papp A→B: it is how fast a substance crosses the layer from the apical side. As a reminder, the bioavailability is dose-corrected exposure relative to a reference, in per cent. A higher bioavailability goes with good availability. Usually fraction unbound stands for the share of the substance not bound to proteins or other matrix.

Data set [1] can be described thus: Lipophilicity, log D of the compound at pH 7.4. The conditions noted are these: buffer.
The nature of data set [2]: Inhibition of PI3Kalpha mutant in human BT474 cells assessed as decrease in AKT phosphorylation at Thr308 after 2 hrs. Format: cell-based. The conditions noted are these: BT-474, 2 h.
Data set [3] in a line: Intrinsic clearance in human hepatocytes assessed per million cells. Type of data set: ADME, cell-based, Hepatocyte. The conditions noted are these: read-out: CLH.
Data set [4] addresses T1, Phosphatidylinositol 4,5-bisphosphate 3-kinase catalytic subunit beta isoform (Homo sapiens, UniProt P42338). As to the kind of experiment: Inhibition of PI3Kbeta in PTEN-deficient human MDA-MB-468 cells assessed as decrease in AKT phosphorylation at Ser473 measured after 2 hrs.
Data set [5] in a line: AUC in mouse at 30 umol/kg, po. Format: ADME. As to conditions: in vivo.
Data set [6] is described as follows: Apparent permeability across apical to basolateral side in human Caco2 cells. The conditions noted are these: Caco-2. A general note: Caco-2 monolayers are a common model of the intestinal barrier.
The target in data set [7] is Phosphatidylinositol 4,5-bisphosphate 3-kinase catalytic subunit gamma isoform (Homo sapiens, UniProt P48736). As to the kind of experiment: Inhibition of recombinant human PI3Kgamma using PIP2 as substrate preincubated for 20 mins followed by substrate addition measured after 80 mins in presence of ATP by Kinase Glo luminescence assay. The gist of the method: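 Enzyme IC50 against PI3Kγ, single determination (n=1).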
Sequence of Phosphatidylinositol 4,5-bisphosphate 3-kinase catalytic subunit gamma isoform (P48736 whole entry, canonical isoform): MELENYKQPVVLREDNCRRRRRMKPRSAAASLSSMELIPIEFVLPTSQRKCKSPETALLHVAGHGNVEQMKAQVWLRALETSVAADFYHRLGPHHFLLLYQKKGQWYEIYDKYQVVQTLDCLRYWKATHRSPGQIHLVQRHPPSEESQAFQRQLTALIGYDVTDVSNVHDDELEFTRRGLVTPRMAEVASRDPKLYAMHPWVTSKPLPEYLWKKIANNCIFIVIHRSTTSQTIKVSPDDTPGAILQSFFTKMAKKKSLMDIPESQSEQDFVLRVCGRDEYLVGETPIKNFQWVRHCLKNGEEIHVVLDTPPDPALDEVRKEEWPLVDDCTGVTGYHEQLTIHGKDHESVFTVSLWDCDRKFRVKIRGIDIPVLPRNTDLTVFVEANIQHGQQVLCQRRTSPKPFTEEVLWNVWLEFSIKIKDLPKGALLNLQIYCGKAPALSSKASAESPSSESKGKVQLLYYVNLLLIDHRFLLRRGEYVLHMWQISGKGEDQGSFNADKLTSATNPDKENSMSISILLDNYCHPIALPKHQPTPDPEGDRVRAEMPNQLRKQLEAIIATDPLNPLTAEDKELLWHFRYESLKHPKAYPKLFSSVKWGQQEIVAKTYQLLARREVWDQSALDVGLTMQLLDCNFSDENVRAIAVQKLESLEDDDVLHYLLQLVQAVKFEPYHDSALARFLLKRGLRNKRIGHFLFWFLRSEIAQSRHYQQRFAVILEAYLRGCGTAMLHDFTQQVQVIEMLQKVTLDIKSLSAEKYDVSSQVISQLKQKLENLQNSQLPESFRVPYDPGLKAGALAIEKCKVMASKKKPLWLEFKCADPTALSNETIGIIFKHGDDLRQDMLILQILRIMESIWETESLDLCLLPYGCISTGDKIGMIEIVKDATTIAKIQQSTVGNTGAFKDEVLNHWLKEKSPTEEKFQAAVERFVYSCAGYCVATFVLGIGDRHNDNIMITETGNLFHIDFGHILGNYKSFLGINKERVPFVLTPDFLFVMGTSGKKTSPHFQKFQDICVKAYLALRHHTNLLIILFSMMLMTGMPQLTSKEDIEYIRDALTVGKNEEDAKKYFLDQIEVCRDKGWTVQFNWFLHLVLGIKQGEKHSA

Data set [8] deals with T1, Phosphatidylinositol 4,5-bisphosphate 3-kinase catalytic subunit beta isoform. As to the kind of experiment: Inhibition of recombinant human PI3Kbeta using PIP2 as substrate preincubated for 20 mins followed by substrate addition measured after 80 mins in presence of ATP by Kinase Glo luminescence assay. In general terms: Kinase-Glo measures the ATP left after a reaction by luminescence.

Data set [9] has as its target Phosphatidylinositol 4,5-bisphosphate 3-kinase catalytic subunit alpha isoform (Homo sapiens, UniProt P42336). As to the kind of experiment: Inhibition of recombinant human PI3Kalpha using PIP2 as substrate preincubated for 20 mins followed by substrate addition measured after 80 mins in presence of ATP by Kinase Glo luminescence assay.
The species entered for the next data set is Homo sapiens. As to the kind of experiment: Selectivity ratio of IC50 for PI3Kalpha mutant in human BT474 cells to IC50 for PI3Kbeta in PTEN-deficient human MDA-MB-468 cells. Type of data set: cell-based. In outline:
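Ratio of two cellular IC50s. PI3Kα IC50 is from inhibition of AKT Thr308 phosphorylation in PIK3CA-mutant human breast ductal carcinoma BT474 cells. PI3Kβ IC50 is from inhibition of AKT Ser473 phosphorylation in PTEN-null breast adenocarcinoma MDA-MB-468 cells.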

Data set [10] addresses T2, Phosphatidylinositol 4,5-bisphosphate 3-kinase catalytic subunit delta isoform (Homo sapiens, UniProt O00329).
T2 sequence (O00329 whole entry): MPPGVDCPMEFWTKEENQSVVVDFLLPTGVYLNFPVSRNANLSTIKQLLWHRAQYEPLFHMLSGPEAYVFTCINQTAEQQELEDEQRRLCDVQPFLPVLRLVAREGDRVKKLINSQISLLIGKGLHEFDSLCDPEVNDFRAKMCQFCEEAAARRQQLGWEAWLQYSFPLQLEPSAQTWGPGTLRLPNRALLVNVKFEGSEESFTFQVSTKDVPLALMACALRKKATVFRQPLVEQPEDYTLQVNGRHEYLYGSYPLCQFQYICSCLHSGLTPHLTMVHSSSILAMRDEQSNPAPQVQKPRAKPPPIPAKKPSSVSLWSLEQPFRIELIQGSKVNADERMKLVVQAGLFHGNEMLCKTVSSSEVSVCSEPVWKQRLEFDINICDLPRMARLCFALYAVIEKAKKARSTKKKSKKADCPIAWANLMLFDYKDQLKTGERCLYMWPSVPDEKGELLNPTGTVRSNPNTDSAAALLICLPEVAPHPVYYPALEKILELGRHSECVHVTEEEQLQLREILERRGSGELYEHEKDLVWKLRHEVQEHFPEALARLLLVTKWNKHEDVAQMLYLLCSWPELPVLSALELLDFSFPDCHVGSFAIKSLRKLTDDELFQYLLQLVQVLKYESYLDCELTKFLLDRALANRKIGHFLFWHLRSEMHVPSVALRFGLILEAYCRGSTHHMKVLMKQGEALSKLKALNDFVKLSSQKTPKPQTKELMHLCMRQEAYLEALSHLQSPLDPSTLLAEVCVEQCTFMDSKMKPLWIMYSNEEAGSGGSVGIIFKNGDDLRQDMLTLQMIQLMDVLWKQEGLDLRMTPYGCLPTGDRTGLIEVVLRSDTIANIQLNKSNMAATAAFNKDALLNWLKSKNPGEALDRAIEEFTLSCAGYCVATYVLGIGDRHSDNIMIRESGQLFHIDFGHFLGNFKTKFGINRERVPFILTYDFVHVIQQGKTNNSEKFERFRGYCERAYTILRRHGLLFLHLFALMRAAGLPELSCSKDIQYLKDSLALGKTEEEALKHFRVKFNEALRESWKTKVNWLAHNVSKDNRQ
As to the kind of experiment: Inhibition of recombinant human PI3Kdelta using PIP2 as substrate preincubated for 20 mins followed by substrate addition measured after 80 mins in presence of ATP by Kinase Glo luminescence assay.

Data set [11] can be described thus: Intrinsic clearance in mouse hepatocytes assessed per million cells. Type of data set: ADME, cell-based, Hepatocyte. The conditions noted are these: read-out: CLH. The gist of the method:
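Intrinsic clearance measured in mouse or dog hepatocytes, expressed as CL_int in […].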

The nature of data set [12]: Oral bioavailability in mouse blood at 30 umol/kg. Type of data set: ADME, organism-based.
Data set [13] can be described thus: Fraction unbound in human plasma. Format: ADME, cell-free. The gist of the method:
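Plasma protein binding in mouse, dog or human plasma, reported as fraction unbound (%).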

Data set [14] in a line: Volume of distribution at steady state in mouse blood at 5 umol/kg, iv or 30 umol/kg, po. The conditions noted are these: read-out: Vdss. Type of data set: ADME, organism-based.
A short description of data set [15]: Clearance in mouse blood at 5 umol/kg, iv or 30 umol/kg, po. Format: ADME, organism-based.

T1 sequence (P42338 whole entry, canonical isoform): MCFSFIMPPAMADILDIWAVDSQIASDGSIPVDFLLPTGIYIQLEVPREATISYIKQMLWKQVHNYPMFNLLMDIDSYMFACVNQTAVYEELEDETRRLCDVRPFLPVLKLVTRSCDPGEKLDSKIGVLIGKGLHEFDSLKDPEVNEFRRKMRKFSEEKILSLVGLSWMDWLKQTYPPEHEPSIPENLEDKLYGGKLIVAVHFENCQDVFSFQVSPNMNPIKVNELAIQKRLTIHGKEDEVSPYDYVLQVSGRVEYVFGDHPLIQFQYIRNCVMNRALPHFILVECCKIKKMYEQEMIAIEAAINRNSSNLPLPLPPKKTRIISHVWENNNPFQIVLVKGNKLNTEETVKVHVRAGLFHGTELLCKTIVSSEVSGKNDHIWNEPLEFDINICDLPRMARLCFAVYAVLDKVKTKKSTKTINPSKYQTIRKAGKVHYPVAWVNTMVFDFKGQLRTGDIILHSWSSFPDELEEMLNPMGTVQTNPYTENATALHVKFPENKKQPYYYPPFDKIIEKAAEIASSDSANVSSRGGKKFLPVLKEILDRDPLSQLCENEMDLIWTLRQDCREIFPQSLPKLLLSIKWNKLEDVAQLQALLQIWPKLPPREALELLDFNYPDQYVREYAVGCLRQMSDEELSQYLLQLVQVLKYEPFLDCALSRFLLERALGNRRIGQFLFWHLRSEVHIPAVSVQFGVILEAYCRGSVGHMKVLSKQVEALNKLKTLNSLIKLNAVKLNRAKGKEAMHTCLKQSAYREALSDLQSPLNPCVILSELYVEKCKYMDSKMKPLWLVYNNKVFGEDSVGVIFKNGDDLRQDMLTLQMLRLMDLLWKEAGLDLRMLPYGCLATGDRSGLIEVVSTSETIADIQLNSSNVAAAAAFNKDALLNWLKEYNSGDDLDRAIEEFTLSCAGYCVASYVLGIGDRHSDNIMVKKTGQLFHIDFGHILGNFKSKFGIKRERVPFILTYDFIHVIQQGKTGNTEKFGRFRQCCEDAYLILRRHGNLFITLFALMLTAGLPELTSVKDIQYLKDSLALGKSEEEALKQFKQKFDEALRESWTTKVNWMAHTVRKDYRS
Sequence of Phosphatidylinositol 4,5-bisphosphate 3-kinase catalytic subunit alpha isoform (P42336 whole entry, canonical isoform): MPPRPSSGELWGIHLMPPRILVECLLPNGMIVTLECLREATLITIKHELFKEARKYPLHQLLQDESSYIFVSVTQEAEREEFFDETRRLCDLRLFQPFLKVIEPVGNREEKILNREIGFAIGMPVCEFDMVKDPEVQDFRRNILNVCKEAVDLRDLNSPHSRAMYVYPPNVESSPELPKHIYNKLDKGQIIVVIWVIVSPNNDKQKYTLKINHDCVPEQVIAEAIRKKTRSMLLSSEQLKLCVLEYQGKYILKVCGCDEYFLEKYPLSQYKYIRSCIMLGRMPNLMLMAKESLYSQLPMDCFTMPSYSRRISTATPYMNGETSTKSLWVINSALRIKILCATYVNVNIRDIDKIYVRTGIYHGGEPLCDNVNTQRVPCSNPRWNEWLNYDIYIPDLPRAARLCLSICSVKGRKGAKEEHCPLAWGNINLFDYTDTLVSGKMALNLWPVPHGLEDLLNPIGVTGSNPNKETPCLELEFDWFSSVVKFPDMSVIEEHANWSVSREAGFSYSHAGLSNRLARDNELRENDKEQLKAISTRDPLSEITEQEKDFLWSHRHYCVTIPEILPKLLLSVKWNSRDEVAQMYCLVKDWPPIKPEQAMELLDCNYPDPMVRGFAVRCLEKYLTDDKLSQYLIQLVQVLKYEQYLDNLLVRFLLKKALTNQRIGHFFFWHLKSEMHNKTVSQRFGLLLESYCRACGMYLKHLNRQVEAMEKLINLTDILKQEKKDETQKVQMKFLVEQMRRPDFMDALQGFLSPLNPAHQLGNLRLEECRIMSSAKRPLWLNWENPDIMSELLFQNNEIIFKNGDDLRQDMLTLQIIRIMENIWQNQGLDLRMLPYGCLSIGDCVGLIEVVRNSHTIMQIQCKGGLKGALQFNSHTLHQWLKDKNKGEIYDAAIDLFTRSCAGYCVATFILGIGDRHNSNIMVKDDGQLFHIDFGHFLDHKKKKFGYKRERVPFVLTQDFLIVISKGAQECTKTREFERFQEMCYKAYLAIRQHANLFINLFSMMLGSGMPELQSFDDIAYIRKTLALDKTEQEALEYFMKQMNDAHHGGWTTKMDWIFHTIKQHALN

In [1], `CN(C)C(=O)c1cc([C@H]2CCCN2c2cccc(F)c2)c2oc(N3CCOCC3)cc(=O)c2c1` returned a logD of 2.5. For the same molecule, the pIC50 in data set [2] was 7.04; in data set [4], 8.92. In data set [3], the hepatocyte CLint turned out to be 15 µL/min/1e6 cells.
In the same order, the values of `O=C(c1cc(C2CCCN2c2cc(F)cc(F)c2)c2oc(N3CCOCC3)cc(=O)c2c1)N1CCC(O)CC1` (racemic) are 2.3, 6.20, 8.52 and under 3 µL/min/1e6 cells.
As to `CN(CCO)C(=O)c1cc(C2CCCN2c2cc(F)cc(F)c2)c2oc(N3CCOCC3)cc(=O)c2c1` (racemic), the AUC in [5] was 0.3 µM·h. The same molecule came in with a logD in [1] of 2. Also, in [6], the Papp A→B is 2.6 ×10⁻⁶ cm/s. Besides, the pIC50 in data set [2] is 6.06; in data set [4], 8.70. For the same molecule, the hepatocyte CLint in [3] was determined as 4 µL/min/1e6 cells.
Molecule `CN(C)C(=O)c1cc(C2CCCN2c2cc(F)cc(F)c2)c2oc(N3CCOCC3)cc(=O)c2c1` (racemic) registered an AUC in data set [5] of 2.4 µM·h. The molecule also displayed a logD in [1] of 2.7. Also, the Papp A→B in [6] is 33 ×10⁻⁶ cm/s. Further, the pIC50 in data set [2] is 6.82; in [4] it was 8.92. The hepatocyte CLint in data set [3] stood at 17 µL/min/1e6 cells.
In data set [5], `CN(C)C(=O)c1cc(C2CCCN2c2ccccc2)c2oc(N3CCOCC3)cc(=O)c2c1` (racemic) displayed an AUC of 6 µM·h. Also, the pIC50 in [2] is 6.32. Also, the hepatocyte CLint in data set [3] came to 11 µL/min/1e6 cells.
With `Cc1cc([C@@H](C)Nc2ccccc2)c2nc(N3CCOCC3)cc(=O)n2c1`, the logD in data set [1] came out at 3.6.
For `O=C(c1cc(C2CCCN2c2ccc(F)cc2)c2oc(N3CCOCC3)cc(=O)c2c1)N1CCOCC1` (single isomer, unassigned), the pH-dependent lipophilicity (logD) in [1] was 2.2. Also, the pIC50 was 5.92 in data set [2] and 8.35 in data set [4]. Further, the hepatocyte CLint in data set [3] stood at 8 µL/min/1e6 cells.
Regarding `CN(C)C(=O)c1cc([C@H]2CCCN2c2ccc(F)cc2)c2oc(N3CCOCC3)cc(=O)c2c1`, the AUC in [5] amounted to 1 µM·h. Besides, the pIC50 in data set [7] is 6.48; in data set [8], 8.17; in [2], 6.74; in data set [9], 7.62; in data set [4], 8.47; in data set [10], 8.09. Also, the hepatocyte CLint in data set [3] was 14 µL/min/1e6 cells. Besides, the Ratio IC50 in the data set listed under Homo sapiens came to 50.
`CN1CCN(C(=O)c2cc([C@H]3CCCN3c3cc(F)cc(F)c3)c3oc(N4CCOCC4)cc(=O)c3c2)CC1` returned a logD in [1] of 2.3. The Papp A→B in data set [6] stood at 3.3 ×10⁻⁶ cm/s. In addition, the figures for the pIC50 in data set [2] and in [4] were 6.60 and 8.64, respectively. Further, the hepatocyte CLint in data set [3] came to 11 µL/min/1e6 cells.
In [5], `O=C(c1cc([C@H]2CCCN2c2cccc(F)c2)c2oc(N3CCOCC3)cc(=O)c2c1)N1CCOCC1` registered an AUC of 1.7 µM·h. Besides, the negative-log IC50 (pIC50) is 6.47 in data set [7]; 8.21 in data set [8]; 6.52 in [2]; 7.72 in data set [9]; 8.55 in data set [4]; 8.29 in data set [10]. The hepatocyte CLint in [11] is 134 µL/min/1e6 cells; in data set [3], 6 µL/min/1e6 cells. The molecule further had a bioavailability in [12] of 18%. In [1], this molecule registered a logD of 2.2. Further, the Papp A→B in data set [6] is 14 ×10⁻⁶ cm/s. The molecule also came in with an unbound share (fraction unbound) in [13] of 0.11. For the same molecule, in [14], the Vd worked out at 0.9 L/kg. The same molecule had a clearance in data set [15] of 47 mL/min/kg.
